How the values were obtained:
[1] = target: T1, 5-hydroxytryptamine receptor 2C (Homo sapiens, UniProt P28335); assay: Agonist activity at human 5HT2C receptor expressed in HEK293 cells assessed as intracellular IP3 accumulation; assay type: functional, cell-based
T1 sequence (P28335 whole entry): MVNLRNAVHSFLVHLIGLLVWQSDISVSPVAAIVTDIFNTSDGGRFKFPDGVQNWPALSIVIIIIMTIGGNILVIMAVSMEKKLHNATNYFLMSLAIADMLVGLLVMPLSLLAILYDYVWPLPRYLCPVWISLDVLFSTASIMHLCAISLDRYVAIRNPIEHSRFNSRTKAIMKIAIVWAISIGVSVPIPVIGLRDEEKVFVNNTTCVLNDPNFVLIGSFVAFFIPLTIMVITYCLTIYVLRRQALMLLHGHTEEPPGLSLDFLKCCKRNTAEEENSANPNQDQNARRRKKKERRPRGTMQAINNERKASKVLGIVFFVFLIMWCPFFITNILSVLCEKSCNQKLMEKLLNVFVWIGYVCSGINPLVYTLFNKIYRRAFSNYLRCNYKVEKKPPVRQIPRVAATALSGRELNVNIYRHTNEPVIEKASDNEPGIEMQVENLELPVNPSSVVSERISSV
How it was run: (§1)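 Functional agonist assay read out as [3H]phosphoinositol turnover; potency expressed as pEC50.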

Rattus norvegicus [2] = assay: Reduction of food intake in Sprague-Dawley rat at 100 umol/kg, po after 2 hrs relative to control; assay type: functional
How it was run: (§2)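 Male Sprague-Dawley rats, caged singly, kept 2 weeks on a reverse light cycle, freely fed, eight per group. Oral gavage of vehicle or compound 1 h before the dark cycle. Food intake measured 2 h postdose and compared with vehicle control.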

Rattus norvegicus [3] = assay: Reduction of food intake in Sprague-Dawley rat at 50 umol/kg, po after 2 hrs relative to control; assay type: functional; how it was run: as §2
Rattus norvegicus [4] = assay: Reduction of food intake in Sprague-Dawley rat at 25 umol/kg, po after 2 hrs relative to control; assay type: functional; how it was run: as §2
[5] = target: Serotonin 2 receptors; 5-HT2a & 5-HT2c (Homo sapiens) (UniProt P28223+P28335); assay: Selectivity ratio of pEC50 for human 5HT2A to pEC50 for human 5HT2C
[6] = target: 5-hydroxytryptamine receptor 2A (Homo sapiens, UniProt P28223); assay: Agonist activity at human 5HT2A receptor expressed in HEK293 cells assessed as intracellular IP3 accumulation; assay type: functional, cell-based; how it was run: as §1
Homo sapiens = organism: Homo sapiens; assay: Selectivity ratio of pEC50 for human 5HT2B to pEC50 for human 5HT2C
[7] = target: 5-hydroxytryptamine receptor 2B (Homo sapiens, UniProt P41595); assay: Agonist activity at human 5HT2B receptor expressed in HEK293 cells assessed as intracellular IP3 accumulation; assay type: functional, cell-based; how it was run: as §1
Rattus norvegicus [8] = assay: Reduction of food intake in Sprague-Dawley rat at 12.5 umol/kg, po after 2 hrs relative to control; assay type: functional; how it was run: as §2
Rattus norvegicus [9] = assay: Reduction of body weight in Sprague-Dawley rat at 9 mg/kg, po, bid after 28 days relative to control; assay type: functional; design: scale not given: the % may be the effect or the level left
How it was run: (§3)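 Adult male Sprague-Dawley rats (250–400 g), caged separately with free access to food and water. Oral gavage of vehicle or drug for 28 days, with arms of 9, 18 and 36 mg/kg twice daily and 18 mg/kg once daily. Daily food intake and body weight recorded and compared with vehicle control.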

[10] = Clearance in Sprague-Dawley rat at 5 mg/kg, iv; assay type: ADME, organism-based; design: dose 5 mg/kg, route intravenous; conditions: in vivo
[11] = AUC (0-infinity) in Sprague-Dawley rat at 5 mg/kg, iv; assay type: ADME, organism-based; design: time infinity, dose 5 mg/kg, route intravenous; conditions: plasma
[12] = Volume of distribution at steady state in Sprague-Dawley rat at 5 mg/kg, iv; assay type: ADME, organism-based; design: dose 5 mg/kg, route intravenous; conditions: in vivo, read-out: Vdss
[13] = Oral bioavailability in Sprague-Dawley rat at 10 mg/kg; assay type: ADME, organism-based; conditions: in vivo
[14] = Tmax in Sprague-Dawley rat at 10 mg/kg, po; assay type: ADME, organism-based; design: dose 10 mg/kg, route oral; conditions: in vivo
[15] = AUC (0-infinity) in Sprague-Dawley rat at 10 mg/kg, po; assay type: ADME, organism-based; design: time infinity, dose 10 mg/kg, route oral; conditions: plasma
[16] = Half life in Sprague-Dawley rat at 10 mg/kg, po; assay type: ADME, organism-based; design: dose 10 mg/kg, route oral; conditions: in vivo
Rattus norvegicus [17] = organism: Rattus norvegicus; assay: Reduction of food intake in Sprague-Dawley rat after 6 hrs relative to control; assay type: functional
How it was run: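 Male Sprague-Dawley rats, individually caged after 2 weeks on a reverse light cycle, freely fed, eight per group. Dosed by oral gavage 1 h before the dark cycle. Food intake measured 6 h postdose versus vehicle-treated rats.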

[18] = Cmax in Sprague-Dawley rat at 10 mg/kg, po; assay type: ADME, organism-based; design: dose 10 mg/kg, route oral; conditions: in vivo
[19] = Half life in Sprague-Dawley rat at 5 mg/kg, iv; assay type: ADME, organism-based; design: dose 5 mg/kg, route intravenous; conditions: in vivo
Rattus norvegicus [20] = assay: Reduction of body weight in Sprague-Dawley rat at 18 mg/kg, po, bid after 28 days relative to control; assay type: functional; design: scale not given: the % may be the effect or the level left; how it was run: as §3
Rattus norvegicus [21] = assay: Reduction of body weight in Sprague-Dawley rat at 18 mg/kg, po, qd after 28 days relative to control; assay type: functional; design: scale not given: the % may be the effect or the level left; how it was run: as §3
Rattus norvegicus [22] = assay: Reduction of body weight in Sprague-Dawley rat at 36 mg/kg, po, bid after 28 days relative to control; assay type: functional; design: scale not given: the % may be the effect or the level left; how it was run: as §3

5-hydroxytryptamine receptor 2B, sequence (P41595 whole entry): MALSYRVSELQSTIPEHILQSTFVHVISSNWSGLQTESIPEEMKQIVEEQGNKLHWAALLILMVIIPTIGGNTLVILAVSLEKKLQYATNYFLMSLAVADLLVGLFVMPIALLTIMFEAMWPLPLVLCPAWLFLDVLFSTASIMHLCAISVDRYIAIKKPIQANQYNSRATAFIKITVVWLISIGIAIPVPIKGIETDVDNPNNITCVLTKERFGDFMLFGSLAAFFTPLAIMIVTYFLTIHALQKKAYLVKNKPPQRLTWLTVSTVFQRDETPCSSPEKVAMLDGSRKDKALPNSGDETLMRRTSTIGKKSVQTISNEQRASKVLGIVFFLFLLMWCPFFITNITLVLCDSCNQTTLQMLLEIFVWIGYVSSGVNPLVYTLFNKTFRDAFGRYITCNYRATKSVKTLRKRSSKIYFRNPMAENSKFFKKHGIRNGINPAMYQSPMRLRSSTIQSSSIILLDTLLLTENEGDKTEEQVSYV
Serotonin 2 receptors; 5-HT2a & 5-HT2c (Homo sapiens), sequence (P28223 whole entry, looked up, one chain of several): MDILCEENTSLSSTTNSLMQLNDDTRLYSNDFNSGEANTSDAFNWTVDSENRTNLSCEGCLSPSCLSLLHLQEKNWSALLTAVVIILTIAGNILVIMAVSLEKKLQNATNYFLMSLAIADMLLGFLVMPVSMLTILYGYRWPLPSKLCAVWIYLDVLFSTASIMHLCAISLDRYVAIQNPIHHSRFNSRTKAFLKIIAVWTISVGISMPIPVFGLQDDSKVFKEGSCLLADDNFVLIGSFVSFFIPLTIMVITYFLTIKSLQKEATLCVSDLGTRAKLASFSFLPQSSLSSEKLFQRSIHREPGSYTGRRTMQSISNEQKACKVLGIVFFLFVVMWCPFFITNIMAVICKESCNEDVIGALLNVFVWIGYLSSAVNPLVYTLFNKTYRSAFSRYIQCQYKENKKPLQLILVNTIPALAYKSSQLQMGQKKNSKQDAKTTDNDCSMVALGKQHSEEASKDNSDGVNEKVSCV
5-hydroxytryptamine receptor 2A, sequence (P28223 whole entry): as the sequence (P28223 whole entry, looked up, one chain of several) above

Structure (SMILES)	EC50 [1] [nM]	inhibition in vivo at 100 µmol/kg (Rattus norvegicus [2]) [%]	inhibition in vivo at 50 µmol/kg (Rattus norvegicus [3]) [%]	inhibition in vivo at 25 µmol/kg (Rattus norvegicus [4]) [%]	Selectivity ratio [5]	EC50 [6] [nM]	Selectivity ratio (Homo sapiens)	EC50 [7] [nM]	also measured
Clc1ccc2c(c1)CCNCC2	12.6	85	68	63	0.9	100	1.9	–	–
CC1CNCCc2cc(Cl)c(Cl)cc21 (racemic)	–	60	44	33	0.7	20	1.1	50.1	–
C[C@H](N)Cc1cccc(C(F)(F)F)c1 [NORDEXFENFLURAMINE]	25.1	–	–	–	0.9	200	-0.2	15.8	–
CC1CNCCc2ccc(F)cc21 (racemic)	398	–	–	–	–	–	–	> 10000	–
C[C@@H]1CNCCc2ccc(Cl)cc21	–	73	41	26	–	–	–	–	inhibition in vivo at 12.5 µmol/kg (Rattus norvegicus [8]): 7%
CC1CNCCc2c(Cl)cc(Cl)cc21 (centres undefined)	–	–	–	–	0.8	126	1.6	794	–
CC1CNCCc2ccc(Cl)c(Cl)c21 (racemic)	7.94	–	–	–	1.4	200	2.3	1580	–
COc1cc2c(cc1Cl)C(C)CNCC2 (racemic) [listing 1 of 2 here]	7.94	71	52	38	–	63.1	–	63.1	–
CC1CNCCc2ccc(Cl)cc21 (racemic)	–	81	62	52	–	–	–	–	–
C[C@H](N)Cn1ccc2cc(F)c(Cl)cc21	3.98	–	–	–	1.1	50.1	-0.4	1.58	–
COc1ccc2c(c1)C(C)CNCC2 (racemic)	200	–	–	–	–	251	–	5010	–
C[C@@H]1CNCCc2ccc(Cl)c(F)c21	3.98	–	–	–	2.4	1000	> 3.4	> 10000	–
COc1cc2c(cc1Cl)C(C)CNCC2 (single isomer, unassigned; form 1) [listing 1 of 2 here]	–	–	–	–	1.4	–	1.7	–	–
c1ccc2c(c1)CCNCC2	3160	–	–	–	–	> 10000	–	> 10000	–
COc1cc2c(cc1Cl)C(C)CNCC2 (single isomer, unassigned; form 2) [listing 1 of 2 here]	6.31	77	66	60	–	31.6	–	39.8	–
COc1cc2c(cc1Cl)C(C)CNCC2 (single isomer, unassigned; form 1) [listing 2 of 2 here]	7.94	43	36	32	–	200	–	398	–
COc1ccc2c(c1)CCNCC2C (racemic)	1260	–	–	–	–	> 10000	–	> 10000	–
COc1cc2c(cc1Cl)C(C)CNCC2 (single isomer, unassigned; form 2) [listing 2 of 2 here]	–	–	–	–	0.7	–	0.8	–	–
C[C@H]1CNCCc2ccc(C(F)(F)F)cc21	7.94	–	41	22	1.2	126	1.8	501	inhibition in vivo at 12.5 µmol/kg (Rattus norvegicus [8]): 14%

Structure (SMILES)	EC50 [1] [nM]	inhibition in vivo at 100 µmol/kg (Rattus norvegicus [2]) [%]	inhibition in vivo at 50 µmol/kg (Rattus norvegicus [3]) [%]	inhibition in vivo at 25 µmol/kg (Rattus norvegicus [4]) [%]	Selectivity ratio [5]	EC50 [6] [nM]	Selectivity ratio (Homo sapiens)	EC50 [7] [nM]	also measured
COc1cc2c(cc1Cl)C(C)CNCC2 (racemic) [listing 2 of 2 here]	–	–	–	–	0.9	–	0.9	–	–
C[C@H]1CNCCc2ccc(Cl)c(Cl)c21	316	–	–	–	–	2510	–	> 10000	–
C[C@H]1CNCCc2cc(Cl)c(Cl)cc21	3.98	66	40	16	0.4	10	1	39.8	–
CC1(C)CNCCc2ccc(Cl)cc21	200	–	–	–	–	1580	–	> 10000	–
CC1CNCCc2ccc(C(F)(F)F)cc21 (racemic)	6.31	–	–	–	1.2	–	2.1	794	–
CC1CNCCc2cc(Cl)ccc21 (racemic)	25.1	–	–	–	0.8	158	1.3	501	–
CC[C@H]1CNCCc2ccc(Cl)cc21	39.8	–	–	–	0.8	251	0.8	251	–
C[C@@H]1CNCCc2cc(Cl)c(Cl)cc21	7.94	74	58	54	1.1	100	1.5	251	–
CC1CNCCc2c(Cl)cccc21 (racemic)	794	–	–	–	–	> 10000	–	> 10000	–
COc1cc2c(cc1Cl)CCNCC2C (racemic)	50.1	–	–	–	0.3	100	0.6	200	–
CC1CNCCc2ccc(Cl)c(F)c21 (racemic)	20	–	–	–	1.6	794	2.1	2510	–
C[C@@H]1CNCCc2ccc(Cl)c(Cl)c21	3.16	69	41	19	1.6	126	2.6	1260	–
CC1CNCCc2cc(F)c(Cl)cc21 (racemic)	6.31	58	41	30	1	63.1	1.7	316	–
CC[C@@H]1CNCCc2ccc(Cl)cc21	20	–	–	–	1.2	316	1.5	631	–
C[C@H]1CNCCc2ccc(Cl)cc21 [LORCASERIN]	–	82	77	58	–	–	–	–	Activity (Rattus norvegicus [9]): 15.75%; clearance [10]: 102 mL/min/kg; inhibition in vivo at 12.5 µmol/kg (Rattus norvegicus [8]): 34%; AUC(0-inf) [11]: 800 ng·h/mL; Vd [12]: 18 L/kg; bioavailability [13]: 86%; Tmax [14]: 30 min; AUC(0-inf) [15]: 1400 ng·h/mL; half-life [16]: 222 min; ED50 (Rattus norvegicus [17]): 18 mg/kg; Cmax [18]: 260 ng/mL; half-life [19]: 186 min; Activity (Rattus norvegicus [20]): 14.03%; Activity (Rattus norvegicus [21]): 17.02%; Activity (Rattus norvegicus [22]): 8.5%
CC1CNCCc2cccc(Cl)c21 (racemic)	794	–	–	–	–	> 10000	–	> 10000	–
CC1CNCCc2ccc(Br)cc21 (racemic)	10	–	–	–	1.7	501	2.3	2000	–
C[C@@H]1CNCCc2ccc(C(F)(F)F)cc21	10	–	45	18	1	100	1.9	794	inhibition in vivo at 12.5 µmol/kg (Rattus norvegicus [8]): 16%
CC1CNCCc2ccccc21 (racemic)	316	–	–	–	–	–	–	3980	–

From ChEMBL document CHEMBL1140712 (J Med Chem, 2008)
